Columns and labels:
Cavia porcellus = species on record: Cavia porcellus; experiment: Inhibition of the electrically induced muscle contractions was determined using the guinea pig ileum; type: functional
How it was run: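 Intact ileum segments (about 3 cm) suspended under 1 g tension in modified Krebs buffer containing 1.20 mM MgSO4. Field-stimulated with square-wave pulses at 0.1 Hz, 0.5 ms, supramaximal voltage. Cumulative concentrations were each given time for maximal response before the next.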

[1] = target: Delta-type opioid receptor (Rattus norvegicus, UniProt P33533); experiment: Binding affinity of compound evaluated for Opioid receptor delta 1 isolated from rat brain
Sequence of Delta-type opioid receptor (P33533 whole entry): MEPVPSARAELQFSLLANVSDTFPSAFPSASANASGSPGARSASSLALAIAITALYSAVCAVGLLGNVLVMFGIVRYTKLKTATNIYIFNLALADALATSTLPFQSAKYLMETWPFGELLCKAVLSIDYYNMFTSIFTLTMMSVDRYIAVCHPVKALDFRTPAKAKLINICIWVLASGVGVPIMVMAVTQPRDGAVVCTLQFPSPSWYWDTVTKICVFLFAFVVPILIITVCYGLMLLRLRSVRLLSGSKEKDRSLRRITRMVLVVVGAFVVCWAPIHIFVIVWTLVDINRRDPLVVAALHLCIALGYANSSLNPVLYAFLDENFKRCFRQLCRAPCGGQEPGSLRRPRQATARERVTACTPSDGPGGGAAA

Mus musculus = species on record: Mus musculus; experiment: Inhibition of the electrically induced muscle contractions was determined using the mouse vas deferens; type: functional
How it was run: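 Vas deferens segments in Krebs buffer, placed between platinum electrodes with isometric force recording at 0.5 g resting tension. Stimulated with 400 ms trains (1 ms pulses, 10 Hz, supramaximal voltage). Cumulative concentrations were each allowed maximal effect before the next.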

SMILES	EC50 (Cavia porcellus) [nM]	Ki [1] [nM]	EC50 (Mus musculus) [nM]	EC50 (Cavia porcellus; Cavia porcellus, Ileum) [nM]	EC50 (Mus musculus; Mus musculus) [nM]
C=CCN1C[C@H](C)N([C@@H](c2cccc(O)c2)c2cccc(C(=O)N(C)c3cccc(F)c3)c2)C[C@H]1C (stereo in doubt; 24)	3.4	0.18	0.79	–	–
C=CCN1C[C@H](C)N([C@@H](c2cccc(O)c2)c2cccc(C(=O)N(C)c3ccc(F)cc3)c2)C[C@H]1C	–	1.4	–	0.67	1.1
C=CCN1C[C@H](C)N([C@@H](c2cccc(O)c2)c2cccc(C(=O)N(C)c3ccccc3)c2)C[C@H]1C	–	1.37	–	59.5	1.7
C=CCN1C[C@H](C)N([C@@H](c2cccc(O)c2)c2cccc(C(=O)N(C)c3ccccc3F)c2)C[C@H]1C	–	–	–	4.1	0.69
C=CCN1C[C@H](C)N([C@@H](c2cccc(O)c2)c2cccc(C(=O)N(CC)c3ccc(F)cc3)c2)C[C@H]1C	–	–	–	4	1.4
C=CCN1C[C@H](C)N([C@@H](c2cccc(O)c2)c2cccc(C(=O)N(C)c3ccc(OC)cc3)c2)C[C@H]1C	–	2.01	–	1.1	0.36
C=CCN1C[C@H](C)N([C@@H](c2cccc(O)c2)c2cccc(C(=O)N(C)c3ccc(Cl)cc3)c2)C[C@H]1C	–	2.73	–	4.9	2.6
C=CCN1C[C@H](C)N([C@@H](c2cccc(O)c2)c2cccc(C(=O)N(C)c3ccccc3C(F)(F)F)c2)C[C@H]1C	–	–	–	5.6	0.95
C=CCN1C[C@H](C)N([C@@H](c2cccc(O)c2)c2cccc(C(=O)N3CCCc4ccccc43)c2)C[C@H]1C	–	1.18	–	11.5	1.05
C=CCN1C[C@H](C)N([C@@H](c2cccc(O)c2)c2cccc(C(=O)N(CCC)c3ccc(F)cc3)c2)C[C@H]1C	–	2.75	–	1050	0.68
C=CCN1C[C@H](C)N([C@@H](c2cccc(O)c2)c2cccc(C(=O)N(C)c3ccc([N+](=O)[O-])cc3)c2)C[C@H]1C	–	–	–	4.1	2.3
C=CCN1C[C@H](C)N([C@@H](c2cccc(O)c2)c2cccc(C(=O)N(c3ccccc3)C3CC3)c2)C[C@H]1C	–	1.92	–	1.23	1.42
C=CCN1C[C@H](C)N([C@@H](c2cccc(O)c2)c2cccc(C(=O)N(C)c3cccc(F)c3)c2)C[C@H]1C (stereo in doubt; 32)	1800	11.4	25.3	–	–
C=CCN1C[C@H](C)N([C@@H](c2cccc(O)c2)c2cccc(C(=O)N(CCC)c3ccccc3)c2)C[C@H]1C	–	1.26	–	18	2.4
C=CCN1C[C@H](C)N([C@H](c2cccc(O)c2)c2cccc(C(=O)N(CC)CC)c2)C[C@H]1C	–	2.1	–	4.35	5.85
C=CCN1C[C@H](C)N([C@@H](c2cccc(O)c2)c2cccc(C(=O)N(CCCC)c3ccccc3)c2)C[C@H]1C	–	–	–	41	1.7
C=CCN1C[C@H](C)N([C@@H](c2cccc(O)c2)c2cccc(C(=O)N(C)CCc3ccccc3)c2)C[C@H]1C	–	–	–	6.6	0.34
C=CCN1C[C@H](C)N([C@@H](c2cccc(O)c2)c2cccc(C(=O)N(CC)c3ccccc3)c2)C[C@H]1C	–	2.17	–	0.94	0.96
C=CCN1C[C@H](C)N(C(c2ccc(C(=O)N(CC)CC)cc2)c2cccc(O)c2)C[C@H]1C (single isomer, unassigned)	–	1.8	–	150	0.2
C=CCN1C[C@H](C)N([C@@H](c2cccc(O)c2)c2cccc(C(=O)N(C)Cc3ccccc3)c2)C[C@H]1C	–	–	–	6.07	5.6
C=CCN1C[C@H](C)N([C@H](c2cccc(O)c2)c2cccc(C(=O)N(C)c3ccccc3)c2)C[C@H]1C	–	–	–	1.22	0.47
